# Activity calls are given as the source filed them. The calls are words filed in the database; no cut-off is given here.
# Tests used:
# HCC 2998 = experiment: Antiproliferative activity against human HCC 2998 cells assessed as growth inhibition incubated for 72 hrs by MTT assay; format: functional
# COLO 205 = experiment: Antiproliferative activity against human COLO 205 cells assessed as growth inhibition incubated for 72 hrs by MTT assay; format: functional
# A549 = experiment: Induction of cell cycle arrest in human A549 cells assessed as reduction in accumulation of cells at S phase at 1 uM incubated for 24 hrs by PI staining based flow cytometry analysis; format: functional
# How it was run: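 Seeding in 6-well plates, 2 mL medium: A549 5×10^4, CCRF-CEM 2.5×10^5, VL51 2.0×10^5. 24 h treatment, A549 detached with trypsin-EDTA. Cells fixed in 70% ice-cold ethanol, PI-labelled, analysed by flow cytometry. Mean of two independent experiments.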
# NCI-H23 = experiment: Antiproliferative activity against human NCI-H23 cells assessed as growth inhibition incubated for 72 hrs by MTT assay; format: functional
# [1] = Antiproliferative activity against human MINO cells assessed as cell growth inhibition measured after 72 hrs by MTT assay; format: functional, cell-based
# How it was run: (§1)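 Lymphoma cells in RPMI-1640 with 20% FBS, seeded at 5,000–10,000 cells/well depending on doubling time. Exposed for 72 h at 37 °C, 5% CO2 to a 1:2 serial dilution from 0 to 10 μM (DMSO ≤0.1%). MTT from a 5 mg/mL stock was added for 4 h, cells were lysed with 25% SDS, and A570 was read against medium-only blanks. IC50 from triplicate assays.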
# K562 = experiment: Antiproliferative activity against human K562 cells assessed as growth inhibition incubated for 72 hrs by MTT assay; format: functional
# VL51 [2] = experiment: Antiproliferative activity against human VL51 cells assessed as reduction in cell proliferation at 1 uM measured after 72 hrs by MTT assay relative to control; format: functional; design: scale not given: the % may be the effect or the level left
# How it was run: (§2)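 Single-dose 1 μM screen in lymphoma cells (RPMI-1640, 20% FBS; 5,000–10,000 cells/well), 72 h at 37 °C, 5% CO2, DMSO ≤0.1%. MTT for 4 h, SDS lysis, absorbance at 570 nm. Proliferation expressed as percent of untreated control.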
# PC-3 = experiment: Antiproliferative activity against human PC-3 cells assessed as growth inhibition incubated for 72 hrs by MTT assay; format: functional
# HCT-15 = experiment: Antiproliferative activity against human HCT-15 cells assessed as growth inhibition incubated for 72 hrs by MTT assay; format: functional
# SF-268 = experiment: Antiproliferative activity against human SF-268 cells assessed as growth inhibition incubated for 72 hrs by MTT assay; format: functional
# RPMI-8226 = experiment: Antiproliferative activity against human RPMI-8226 cells assessed as growth inhibition incubated for 72 hrs by MTT assay; format: functional
# NCI-H460 = experiment: Antiproliferative activity against human NCI-H460 cells assessed as growth inhibition incubated for 72 hrs by MTT assay; format: functional
# EKVX = experiment: Antiproliferative activity against human EKVX cells assessed as growth inhibition incubated for 72 hrs by MTT assay; format: functional
# U-251 = experiment: Antiproliferative activity against human U-251 cells assessed as growth inhibition incubated for 72 hrs by MTT assay; format: functional
# NCI-H522 = experiment: Antiproliferative activity against human NCI-H522 cells assessed as growth inhibition incubated for 72 hrs by MTT assay; format: functional
# HOP-62 = experiment: Antiproliferative activity against human HOP-62 cells assessed as growth inhibition incubated for 72 hrs by MTT assay; format: functional
# Hs-578T = experiment: Antiproliferative activity against human Hs-578T cells assessed as growth inhibition incubated for 72 hrs by MTT assay; format: functional
# SNB-75 = experiment: Antiproliferative activity against human SNB-75 cells assessed as growth inhibition incubated for 72 hrs by MTT assay; format: functional
# OVCAR-5 = experiment: Antiproliferative activity against human OVCAR-5 cells assessed as growth inhibition incubated for 72 hrs by MTT assay; format: functional
# MDA-MB-231 = experiment: Antiproliferative activity against human MDA-MB-231 cells assessed as growth inhibition incubated for 72 hrs by MTT assay; format: functional
# SK-MEL-5 = experiment: Antiproliferative activity against human SK-MEL-5 cells assessed as growth inhibition incubated for 72 hrs by MTT assay; format: functional
# Tubulin = experiment: Inhibition of tubulin assembly (unknown origin); format: protein-complex assay, Homo sapiens
# HCT-116 = experiment: Antiproliferative activity against human HCT-116 cells assessed as growth inhibition incubated for 72 hrs by MTT assay; format: functional
# NCI-H226 = experiment: Antiproliferative activity against human NCI-H226 cells assessed as growth inhibition incubated for 72 hrs by MTT assay; format: functional
# NCI/ADR-RES = experiment: Antiproliferative activity against human NCI-ADR-RES cells assessed as growth inhibition incubated for 72 hrs by MTT assay; format: functional
# VL51 [3] = experiment: Induction of cell cycle arrest in human VL51 cells assessed as increase in mitotic cells at 1 uM incubated for 24 hrs by PI staining based flow cytometry analysis (reference value: 1.5%); format: functional
# SN12C = experiment: Antiproliferative activity against human SN12C cells assessed as growth inhibition incubated for 72 hrs by MTT assay; format: functional
# M14 = experiment: Antiproliferative activity against human M14 cells assessed as growth inhibition incubated for 72 hrs by MTT assay; format: functional
# SU-DHL10 = experiment: Antiproliferative activity against human SU-DHL-10 cells assessed as reduction in cell proliferation at 1 uM measured after 72 hrs by MTT assay relative to control; format: functional; design: scale not given: the % may be the effect or the level left; how it was run: as §2
# SR = experiment: Antiproliferative activity against human SR cells assessed as growth inhibition incubated for 72 hrs by MTT assay; format: functional
# [4] = Antiproliferative activity against human HBL1 cells assessed as cell growth inhibition measured after 72 hrs by MTT assay; format: functional, cell-based; conditions: HBL1, 72 h; how it was run: as §1
# VL51 [5] = experiment: Antiproliferative activity against human VL51 cells assessed as cell growth inhibition measured after 72 hrs by MTT assay; format: functional, cell-based; conditions: VL51, 72 h
# How it was run: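 Lymphoma cells grown in RPMI-1640 with 20% FBS, seeded at 5,000–10,000 cells/well by doubling time. Doses 0–10 μM, 1:2 serial dilution, DMSO ≤0.1%, 72 h at 37 °C, 5% CO2. MTT (5 mg/mL stock) added for 4 h, SDS lysis, A570 read against medium-only blanks. IC50 from triplicate assays.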
# UO-31 = experiment: Antiproliferative activity against human UO-31 cells assessed as growth inhibition incubated for 72 hrs by MTT assay; format: functional
# 786-0 = experiment: Antiproliferative activity against human 786-0 cells assessed as growth inhibition incubated for 72 hrs by MTT assay; format: functional
# VL51 [6] = experiment: Induction of apoptosis in human VL51 cells assessed as increase in apoptotic cells incubated for 48 hrs by annexin V-FITC and PI staining based flow cytometry analysis; format: functional, cell-based; conditions: dose 1-5 µM
# How it was run: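 Cells exposed to several concentrations for 48 h, then stained with annexin V-FITC and PI and read by flow cytometry (FL1/FL3). Apoptotic cells = annexin V-positive plus annexin V/PI double-positive. Mean of three independent experiments.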
# HT-29 = experiment: Antiproliferative activity against human HT-29 cells assessed as growth inhibition incubated for 72 hrs by MTT assay; format: functional
# MCF7 = experiment: Antiproliferative activity against human MCF7 cells assessed as growth inhibition incubated for 72 hrs by MTT assay; format: functional
SMILES,GI50 (HCC 2998) [nM],GI50 (COLO 205) [nM],Activity (A549),GI50 (NCI-H23) [nM],IC50 [1] [nM],GI50 (K562) [nM],Activity (VL51 [2]) [%],GI50 (PC-3) [nM],GI50 (HCT-15) [nM],GI50 (SF-268) [nM],GI50 (RPMI-8226) [nM],GI50 (NCI-H460) [nM],GI50 (EKVX) [nM],GI50 (U-251) [nM],GI50 (NCI-H522) [nM],GI50 (HOP-62) [nM],GI50 (Hs-578T) [nM],GI50 (SNB-75) [nM],GI50 (OVCAR-5) [nM],GI50 (MDA-MB-231) [nM],further results
COc1ccc(Cn2cc3c(c2-c2cc(OC)c(OC)c(OC)c2)CCCc2cnoc2-3)cc1N,1660,380,Active,1340,400,390,>50,430,530,1450,610,400,2670,510,260,690,400,380,1440,1150,GI50 (SK-MEL-5): 1130 nM; IC50 (Tubulin): 18000 nM; GI50 (HCT-116): 400 nM; GI50 (NCI-H226): 2540 nM; GI50 (NCI/ADR-RES): 600 nM; Activity (VL51 [3]): ~18%; GI50 (SN12C): 840 nM; GI50 (M14): 480 nM; Activity (SU-DHL10): >50%; GI50 (SR): 360 nM; IC50 [4]: 500 nM; IC50 (VL51 [5]): 100 nM; GI50 (UO-31): 690 nM; GI50 (786-0): 520 nM; Activity (VL51 [6]): Dose-Dependent Effect; GI50 (HT-29): 420 nM; GI50 (MCF7): 420 nM
COc1ccc(Cn2cc3c(c2-c2cc(OC)c(OC)c(OC)c2)CCCc2cnoc2-3)cc1,1610,1450,Active,2620,900,420,>50,850,480,4720,1560,500,3000,4470,980,2220,1540,870,3720,2540,GI50 (SK-MEL-5): 2000 nM; IC50 (Tubulin): > 20000 nM; GI50 (HCT-116): 390 nM; GI50 (NCI-H226): 1990 nM; GI50 (NCI/ADR-RES): 540 nM; Activity (VL51 [3]): ~18%; GI50 (SN12C): 4600 nM; GI50 (M14): 390 nM; Activity (SU-DHL10): >50%; GI50 (SR): 360 nM; IC50 [4]: 1000 nM; IC50 (VL51 [5]): 400 nM; GI50 (UO-31): 920 nM; GI50 (786-0): 670 nM; Activity (VL51 [6]): Dose-Dependent Effect; GI50 (HT-29): 1130 nM; GI50 (MCF7): 440 nM
